According to ChEMBL document CHEMBL4229344 (Eur J Med Chem, 2018):

Legend:
[1] = biological target: Serine/threonine-protein kinase pim-3 (Homo sapiens) (UniProt Q86V86); experiment: Binding affinity to wild-type human partial length PIM3 (G16 to A317 residues) expressed in bacterial expression system assessed as residual binding level at 1 uM by Kinomescan method relative to control
[2] = biological target: Eukaryotic translation initiation factor 2-alpha kinase 1 (Homo sapiens) (UniProt Q9BQI3); experiment: Binding affinity to wild-type human partial length EIF2AK1 (Q147 to E603 residues) expressed in mammalian expression system assessed as residual binding level at 1 uM by Kinomescan method relative to control
[3] = biological target: Mitogen-activated protein kinase 11 (Homo sapiens) (UniProt Q15759); experiment: Binding affinity to wild-type human full length p38-beta (M1 to Q364 residues) expressed in bacterial expression system assessed as residual binding level at 1 uM by Kinomescan method relative to control
Method in brief: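 Single-concentration KINOMEscan (DiscoverX) binding screen at 1 μM against a panel of 468 purified kinases and mutants. The read-out is binding relative to control.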

[4] = biological target: Serine/threonine-protein kinase WNK1 (Homo sapiens) (UniProt Q9H4A3); experiment: Binding affinity to wild-type human partial length WNK1 (Q194 to A490 residues) expressed in mammalian expression system assessed as residual binding level at 1 uM by Kinomescan method relative to control
[5] = biological target: Inhibitor of nuclear factor kappa-B kinase subunit beta (Homo sapiens) (UniProt O14920); experiment: Binding affinity to wild-type human full length IKK-beta (M1 to S756 residues) expressed in mammalian expression system assessed as residual binding level at 1 uM by Kinomescan method relative to control
Method in brief: (§1)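 Single-concentration (1 μM) competition-binding screen run by KINOMEscan against a panel of 468 purified kinases and mutants. The read-out is the relative binding activity of the test compound to each kinase.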

[6] = biological target: Tyrosine-protein kinase ABL1 (Homo sapiens, UniProt P00519); experiment: Inhibition of ABL1 (unknown origin) using poly(4:1 Glu,Tyr) peptide as substrate preincubated for 1 hr followed by addition of ATP and measured after 30 mins by ADP-Glo bioluminescence assay
[7] = test system: Phosphatidylinositol 4,5-bisphosphate 3-kinase catalytic subunit alpha isoform (Homo sapiens), P42336 [H1047Y]; experiment: Binding affinity to human partial length PIK3CA H1047Y mutant (R108 to N1068 residues) expressed in mammalian expression system assessed as residual binding level at 1 uM by Kinomescan method relative to control
Method in brief: (§2)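 Kinome-wide single-concentration binding screen (KINOMEscan) at 1 μM against a panel of 468 purified kinases and mutants. Read-out is relative binding of each kinase compared with control. Selectivity across the panel was summarised as an S(10) score.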

[8] = biological target: Serine/threonine-protein kinase 38 (Homo sapiens) (UniProt Q15208); experiment: Binding affinity to wild-type human partial length NDR1 (N33 to E449 residues) expressed in mammalian expression system assessed as residual binding level at 1 uM by Kinomescan method relative to control
[9] = biological target: Megakaryocyte-associated tyrosine-protein kinase (Homo sapiens) (UniProt P42679); experiment: Binding affinity to wild-type human full length CTK (M43 to P508 residues) expressed in mammalian expression system assessed as residual binding level at 1 uM by Kinomescan method relative to control; method in brief: as §1
[10] = test system: Tyrosine-protein kinase ABL1 (Homo sapiens), P00519 [Q252H]; experiment: Binding affinity to human non-phosphorylated ABL1 Q252H mutant (S229 to K512 residues) expressed in mammalian expression system assessed as residual binding level at 1 uM by Kinomescan method relative to control; method in brief: as §2
[11] = biological target: Serine/threonine-protein kinase SIK1 (Homo sapiens) (UniProt P57059); experiment: Binding affinity to wild-type human partial length SIK (M1 to Y304 residues) expressed in bacterial expression system assessed as residual binding level at 1 uM by Kinomescan method relative to control
[12] = Cmax in Sprague-Dawley rat at 1 mg/kg, iv; format: ADME, organism-based; design: dose 1 mg/kg, route intravenous; conditions: in vivo
Method in brief: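 Male Sprague-Dawley rats, 6–8 weeks old and fasted overnight, dosed IV at 1 mg/kg or PO at 10 mg/kg. Formulation was 5% DMSO/40% PEG400/55% saline (1 mg/mL). Jugular blood collected on heparin from 1 min to 8 h (IV) or 5 min to 24 h (PO). Plasma separated by centrifugation at 2–8 °C and stored at −80 °C.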

[13] = biological target: Casein kinase II subunit alpha (Homo sapiens) (UniProt P68400); experiment: Binding affinity to wild-type human full length CSNK2A1 (M1 to Q391 residues) expressed in mammalian expression system assessed as residual binding level at 1 uM by Kinomescan method relative to control; method in brief: as §1
[14] = biological target: Rho-associated protein kinase 1 (Homo sapiens) (UniProt Q13464); experiment: Binding affinity to wild-type human partial length ROCK1 (M1 to R415 residues) expressed in mammalian expression system assessed as residual binding level at 1 uM by Kinomescan method relative to control
[15] = biological target: Serine/threonine-protein kinase 33 (Homo sapiens) (UniProt Q9BYT3); experiment: Binding affinity to wild-type human full length STK33 (M1 to L514 residues) expressed in bacterial expression system assessed as residual binding level at 1 uM by Kinomescan method relative to control
Method in brief: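 KINOMEscan competition binding against 468 purified kinases/mutants, test compound at 1 µM; residual binding relative to control.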

[16] = test system: Hepatocyte growth factor receptor (Homo sapiens), P08581 [M1250T]; experiment: Binding affinity to human partial length MET M1250T mutant (D1010 to S1367 residues) expressed in bacterial expression system assessed as residual binding level at 1 uM by Kinomescan method relative to control; method in brief: as §2
[17] = biological target: Casein kinase I isoform delta (Homo sapiens) (UniProt P48730); experiment: Binding affinity to wild-type human full length CSNK1D (M1 to K409 residues) expressed in bacterial expression system assessed as residual binding level at 1 uM by Kinomescan method relative to control; method in brief: as §1
[18] = biological target: Tyrosine-protein kinase JAK2 (Homo sapiens) (UniProt O60674); experiment: Binding affinity to wild-type human partial length JAK2 JH1 catalytic domain (A829 to G1132 residues) expressed in mammalian expression system assessed as residual binding level at 1 uM by Kinomescan method relative to control
[19] = biological target: Ribosomal protein S6 kinase alpha-3 (Homo sapiens) (UniProt P51812); experiment: Binding affinity to wild-type human partial length C-terminal RSK2 kinase domain 2 (V402 to S715 residues) expressed in mammalian expression system assessed as residual binding level at 1 uM by Kinomescan method relative to control
[20] = biological target: Cyclin-dependent kinase 13 (Homo sapiens) (UniProt Q14004); experiment: Binding affinity to wild-type human partial length CDC2L5 (H675 to S1054 residues) expressed in mammalian expression system assessed as residual binding level at 1 uM by Kinomescan method relative to control
[21] = biological target: MAP kinase-interacting serine/threonine-protein kinase 2 (Homo sapiens) (UniProt Q9HBH9); experiment: Binding affinity to wild-type human partial length MKNK2 (G63 to S388 residues) expressed in mammalian expression system assessed as residual binding level at 1 uM by Kinomescan method relative to control
Sequence of MAP kinase-interacting serine/threonine-protein kinase 2 (Homo sapiens) (Q9HBH9 whole entry, looked up, the tested form may be a part): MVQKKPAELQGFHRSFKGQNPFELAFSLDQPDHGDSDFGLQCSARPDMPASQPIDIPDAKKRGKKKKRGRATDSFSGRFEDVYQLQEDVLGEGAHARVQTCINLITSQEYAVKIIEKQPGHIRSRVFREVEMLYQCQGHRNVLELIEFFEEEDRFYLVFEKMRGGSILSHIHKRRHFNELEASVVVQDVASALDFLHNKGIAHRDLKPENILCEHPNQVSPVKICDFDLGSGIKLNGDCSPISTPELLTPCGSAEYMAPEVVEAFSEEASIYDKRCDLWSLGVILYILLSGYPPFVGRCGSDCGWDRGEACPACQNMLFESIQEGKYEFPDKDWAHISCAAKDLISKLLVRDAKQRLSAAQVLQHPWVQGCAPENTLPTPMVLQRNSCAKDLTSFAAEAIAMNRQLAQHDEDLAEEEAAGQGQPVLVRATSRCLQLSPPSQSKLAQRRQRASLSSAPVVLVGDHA

Sequence of Rho-associated protein kinase 1 (Homo sapiens) (Q13464 2-1354 limits assumed): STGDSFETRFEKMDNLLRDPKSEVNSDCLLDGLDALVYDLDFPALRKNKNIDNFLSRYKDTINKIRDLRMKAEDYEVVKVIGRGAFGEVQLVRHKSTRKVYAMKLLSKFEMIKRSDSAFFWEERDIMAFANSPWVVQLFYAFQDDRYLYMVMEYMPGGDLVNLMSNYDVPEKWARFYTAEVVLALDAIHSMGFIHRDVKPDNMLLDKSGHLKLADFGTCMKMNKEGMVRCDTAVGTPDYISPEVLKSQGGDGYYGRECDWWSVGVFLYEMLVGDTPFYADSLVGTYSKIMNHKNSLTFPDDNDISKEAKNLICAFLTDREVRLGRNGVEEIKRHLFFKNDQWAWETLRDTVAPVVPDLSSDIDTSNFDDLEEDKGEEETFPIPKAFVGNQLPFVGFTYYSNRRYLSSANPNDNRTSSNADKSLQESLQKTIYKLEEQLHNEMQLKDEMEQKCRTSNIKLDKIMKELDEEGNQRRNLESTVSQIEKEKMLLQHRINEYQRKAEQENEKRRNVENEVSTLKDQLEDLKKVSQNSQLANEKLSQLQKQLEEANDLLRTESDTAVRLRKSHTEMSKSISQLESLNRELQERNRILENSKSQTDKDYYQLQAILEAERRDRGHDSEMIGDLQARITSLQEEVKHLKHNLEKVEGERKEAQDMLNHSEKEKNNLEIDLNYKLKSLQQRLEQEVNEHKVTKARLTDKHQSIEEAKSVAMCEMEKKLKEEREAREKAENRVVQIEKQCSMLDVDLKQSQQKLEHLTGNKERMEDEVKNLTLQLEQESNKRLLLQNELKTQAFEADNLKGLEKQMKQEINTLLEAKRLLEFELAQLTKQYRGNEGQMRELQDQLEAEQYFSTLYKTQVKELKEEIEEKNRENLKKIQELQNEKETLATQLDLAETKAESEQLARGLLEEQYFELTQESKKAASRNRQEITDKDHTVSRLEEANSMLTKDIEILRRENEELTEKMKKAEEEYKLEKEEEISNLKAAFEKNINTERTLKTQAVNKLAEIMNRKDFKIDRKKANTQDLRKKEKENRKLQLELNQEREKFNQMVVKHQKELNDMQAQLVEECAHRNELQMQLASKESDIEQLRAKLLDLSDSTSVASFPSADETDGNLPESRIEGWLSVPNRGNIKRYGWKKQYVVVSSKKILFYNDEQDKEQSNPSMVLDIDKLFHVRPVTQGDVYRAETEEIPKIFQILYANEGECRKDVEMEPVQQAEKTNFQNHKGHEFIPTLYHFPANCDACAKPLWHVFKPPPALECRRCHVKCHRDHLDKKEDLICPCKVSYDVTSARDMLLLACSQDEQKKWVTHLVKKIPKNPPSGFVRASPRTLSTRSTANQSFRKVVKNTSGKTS
Sequence of Inhibitor of nuclear factor kappa-B kinase subunit beta (Homo sapiens) (O14920 whole entry, the tested form may be a part): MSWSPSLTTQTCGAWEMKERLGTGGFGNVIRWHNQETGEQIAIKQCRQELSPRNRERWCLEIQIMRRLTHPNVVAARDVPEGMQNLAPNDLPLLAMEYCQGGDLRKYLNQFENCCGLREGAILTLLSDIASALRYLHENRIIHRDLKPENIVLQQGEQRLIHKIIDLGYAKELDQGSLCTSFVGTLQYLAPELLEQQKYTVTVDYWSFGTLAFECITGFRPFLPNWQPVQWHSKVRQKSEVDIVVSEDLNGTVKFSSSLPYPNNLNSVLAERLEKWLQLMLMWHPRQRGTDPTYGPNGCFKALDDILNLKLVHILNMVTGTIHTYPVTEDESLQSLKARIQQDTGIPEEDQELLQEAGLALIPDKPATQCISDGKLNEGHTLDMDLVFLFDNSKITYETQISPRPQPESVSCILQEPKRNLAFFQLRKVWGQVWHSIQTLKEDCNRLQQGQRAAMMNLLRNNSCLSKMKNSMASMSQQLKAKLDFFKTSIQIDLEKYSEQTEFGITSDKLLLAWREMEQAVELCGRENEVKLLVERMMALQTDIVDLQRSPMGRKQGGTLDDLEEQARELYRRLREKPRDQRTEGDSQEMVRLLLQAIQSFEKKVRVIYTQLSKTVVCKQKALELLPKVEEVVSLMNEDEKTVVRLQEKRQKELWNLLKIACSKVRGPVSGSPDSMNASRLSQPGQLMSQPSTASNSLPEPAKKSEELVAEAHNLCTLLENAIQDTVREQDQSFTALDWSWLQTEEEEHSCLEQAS
Sequence of Eukaryotic translation initiation factor 2-alpha kinase 1 (Homo sapiens) (Q9BQI3 whole entry, the tested form may be a part): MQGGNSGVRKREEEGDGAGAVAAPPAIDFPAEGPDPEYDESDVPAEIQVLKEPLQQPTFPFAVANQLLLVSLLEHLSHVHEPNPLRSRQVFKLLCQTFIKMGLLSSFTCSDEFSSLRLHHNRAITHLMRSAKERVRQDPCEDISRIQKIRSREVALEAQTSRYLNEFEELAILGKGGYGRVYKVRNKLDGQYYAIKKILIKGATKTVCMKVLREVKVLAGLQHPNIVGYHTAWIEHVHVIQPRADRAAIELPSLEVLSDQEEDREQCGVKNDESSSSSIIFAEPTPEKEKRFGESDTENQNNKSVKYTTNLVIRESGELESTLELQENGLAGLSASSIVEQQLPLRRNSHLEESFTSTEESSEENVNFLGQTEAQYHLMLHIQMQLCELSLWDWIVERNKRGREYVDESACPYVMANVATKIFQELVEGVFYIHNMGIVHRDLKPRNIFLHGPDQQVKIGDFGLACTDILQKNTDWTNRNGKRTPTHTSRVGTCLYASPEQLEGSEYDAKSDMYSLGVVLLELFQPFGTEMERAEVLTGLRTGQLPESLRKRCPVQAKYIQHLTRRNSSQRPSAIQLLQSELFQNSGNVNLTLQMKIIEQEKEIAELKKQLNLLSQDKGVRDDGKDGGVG
Sequence of Megakaryocyte-associated tyrosine-protein kinase (Homo sapiens) (P42679 whole entry, the tested form may be a part): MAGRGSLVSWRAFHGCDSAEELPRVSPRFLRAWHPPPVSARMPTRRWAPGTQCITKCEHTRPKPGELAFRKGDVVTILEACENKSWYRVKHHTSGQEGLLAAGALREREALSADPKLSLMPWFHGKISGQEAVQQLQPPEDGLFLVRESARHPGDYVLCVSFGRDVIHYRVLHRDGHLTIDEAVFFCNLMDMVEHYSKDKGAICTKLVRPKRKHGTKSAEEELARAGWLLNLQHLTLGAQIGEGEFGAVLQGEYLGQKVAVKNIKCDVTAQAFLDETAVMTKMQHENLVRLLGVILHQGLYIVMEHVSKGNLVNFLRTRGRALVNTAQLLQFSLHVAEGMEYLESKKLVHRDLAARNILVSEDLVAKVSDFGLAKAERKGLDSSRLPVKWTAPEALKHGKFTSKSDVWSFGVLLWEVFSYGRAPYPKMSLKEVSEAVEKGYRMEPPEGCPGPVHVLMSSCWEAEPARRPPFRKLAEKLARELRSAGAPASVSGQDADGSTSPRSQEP
Sequence of Phosphatidylinositol 4,5-bisphosphate 3-kinase catalytic subunit alpha isoform (Homo sapiens), P42336 [H1047Y] (P42336 whole entry H1047Y, the tested form may be a part, canonical isoform): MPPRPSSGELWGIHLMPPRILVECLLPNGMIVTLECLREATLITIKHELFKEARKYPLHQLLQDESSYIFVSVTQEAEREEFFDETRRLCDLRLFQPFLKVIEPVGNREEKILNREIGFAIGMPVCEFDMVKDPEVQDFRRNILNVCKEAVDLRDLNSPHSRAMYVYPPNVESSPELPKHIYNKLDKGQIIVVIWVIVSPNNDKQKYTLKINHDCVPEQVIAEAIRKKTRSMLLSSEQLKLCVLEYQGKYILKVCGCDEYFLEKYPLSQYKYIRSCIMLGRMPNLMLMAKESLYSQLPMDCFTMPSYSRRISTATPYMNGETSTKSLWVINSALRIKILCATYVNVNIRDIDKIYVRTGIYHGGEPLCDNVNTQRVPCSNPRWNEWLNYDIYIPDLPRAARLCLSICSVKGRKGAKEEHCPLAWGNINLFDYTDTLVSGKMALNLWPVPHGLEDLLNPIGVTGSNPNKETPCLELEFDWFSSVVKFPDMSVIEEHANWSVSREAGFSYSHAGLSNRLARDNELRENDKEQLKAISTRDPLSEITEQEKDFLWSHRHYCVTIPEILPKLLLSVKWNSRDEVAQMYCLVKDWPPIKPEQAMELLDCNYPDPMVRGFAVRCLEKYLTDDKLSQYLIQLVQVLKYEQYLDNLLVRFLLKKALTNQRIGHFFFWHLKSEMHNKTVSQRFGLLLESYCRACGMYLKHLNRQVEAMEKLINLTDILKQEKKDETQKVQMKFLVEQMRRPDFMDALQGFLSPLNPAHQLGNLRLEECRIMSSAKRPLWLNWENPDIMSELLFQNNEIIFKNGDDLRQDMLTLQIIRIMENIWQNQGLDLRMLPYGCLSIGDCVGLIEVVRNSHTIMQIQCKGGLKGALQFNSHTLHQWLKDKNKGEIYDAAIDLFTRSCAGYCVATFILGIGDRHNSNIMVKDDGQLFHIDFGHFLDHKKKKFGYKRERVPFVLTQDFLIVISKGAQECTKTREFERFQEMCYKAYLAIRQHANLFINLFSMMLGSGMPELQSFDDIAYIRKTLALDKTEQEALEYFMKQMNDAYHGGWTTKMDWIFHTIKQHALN

SMILES: Cc1ccc(NC(=O)c2ccc(CN(CCN(C)C)C(=O)c3cccnc3)cc2)cc1Nc1nccc(-c2cccnc2)n1
- Activity [1]: 100%
- Activity [2]: 100%
- Activity [3]: 100%
- Activity [4]: 85%
- Activity [5]: 96%
- IC50 [6]: > 10 µM
- Activity [7]: 76%
- Activity [8]: 71%
- Activity [9]: 90%
- Activity [10]: 23%
- Activity [11]: 100%
- Cmax [12]: 4590 ng/mL
- Activity [13]: 81%
- Activity [14]: 100%
- Activity [15]: 89%
- Activity [16]: 86%
- Activity [17]: 95%
- Activity [18]: 95%
- Activity [19]: 100%
- Activity [20]: 100%
- Activity [21]: 100%
